Assay [1] has as its target Tyrosine-protein kinase Lyn (Homo sapiens) (UniProt P07948). In words: Inhibition of Lyn at 1 uM. The essentials: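 Single-point screen within a 108-kinase selectivity panel. Each kinase was tested with inhibitor at 0.1 and 1.0 micromolar, and activity was recorded as percent inhibition.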
The target in assay [2] is Tyrosine-protein kinase SYK (Homo sapiens) (UniProt P43405). Put plainly: Inhibition of Syk at 1 uM.
Assay [3] has as its target ALK tyrosine kinase receptor (Homo sapiens) (UniProt Q9UM73). Put plainly: Inhibition of ALK at 1 uM; values are per cent of control.
Assay [4] addresses Tyrosine-protein kinase Fes/Fps (Homo sapiens) (UniProt P07332). In words: Inhibition of Fes at 1 uM; values are per cent of control.
The target in assay [5] is Macrophage colony-stimulating factor 1 receptor (Homo sapiens) (UniProt P07333). In words: Inhibition of Fms at 1 uM; values are per cent of control.
Macrophage colony-stimulating factor 1 receptor (Homo sapiens), sequence (P07333 whole entry): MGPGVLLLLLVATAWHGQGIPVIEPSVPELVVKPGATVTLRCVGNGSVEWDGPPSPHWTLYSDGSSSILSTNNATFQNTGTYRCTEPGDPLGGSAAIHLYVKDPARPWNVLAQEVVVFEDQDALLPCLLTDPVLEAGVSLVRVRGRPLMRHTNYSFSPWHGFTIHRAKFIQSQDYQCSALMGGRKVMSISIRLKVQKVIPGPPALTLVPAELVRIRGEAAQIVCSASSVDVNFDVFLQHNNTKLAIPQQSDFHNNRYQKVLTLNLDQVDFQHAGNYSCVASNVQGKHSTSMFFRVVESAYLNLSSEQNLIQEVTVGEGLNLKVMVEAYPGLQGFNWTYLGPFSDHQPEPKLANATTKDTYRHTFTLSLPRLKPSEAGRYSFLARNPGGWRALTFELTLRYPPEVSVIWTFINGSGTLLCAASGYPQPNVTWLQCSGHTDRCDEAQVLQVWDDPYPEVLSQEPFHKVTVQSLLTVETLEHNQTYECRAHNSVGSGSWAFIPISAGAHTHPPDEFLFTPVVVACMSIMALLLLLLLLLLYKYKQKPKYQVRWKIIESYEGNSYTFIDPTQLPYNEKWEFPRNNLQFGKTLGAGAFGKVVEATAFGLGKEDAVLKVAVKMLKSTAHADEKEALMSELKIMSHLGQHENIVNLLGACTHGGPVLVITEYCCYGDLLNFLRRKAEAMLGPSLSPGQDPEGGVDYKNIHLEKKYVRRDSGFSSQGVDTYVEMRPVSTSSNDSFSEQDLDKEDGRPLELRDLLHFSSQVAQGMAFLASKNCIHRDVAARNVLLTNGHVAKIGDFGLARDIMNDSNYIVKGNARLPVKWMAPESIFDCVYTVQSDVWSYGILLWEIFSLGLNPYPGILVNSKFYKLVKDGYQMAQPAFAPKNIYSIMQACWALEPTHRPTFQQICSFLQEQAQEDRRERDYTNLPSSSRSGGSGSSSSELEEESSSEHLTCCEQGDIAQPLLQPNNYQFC
The target in assay [6] is Dual specificity mitogen-activated protein kinase kinase 1 (Homo sapiens) (UniProt Q02750). In words: Inhibition of MEK1 at 1 uM; values are per cent of control.
Dual specificity mitogen-activated protein kinase kinase 1 (Homo sapiens), sequence (Q02750 whole entry): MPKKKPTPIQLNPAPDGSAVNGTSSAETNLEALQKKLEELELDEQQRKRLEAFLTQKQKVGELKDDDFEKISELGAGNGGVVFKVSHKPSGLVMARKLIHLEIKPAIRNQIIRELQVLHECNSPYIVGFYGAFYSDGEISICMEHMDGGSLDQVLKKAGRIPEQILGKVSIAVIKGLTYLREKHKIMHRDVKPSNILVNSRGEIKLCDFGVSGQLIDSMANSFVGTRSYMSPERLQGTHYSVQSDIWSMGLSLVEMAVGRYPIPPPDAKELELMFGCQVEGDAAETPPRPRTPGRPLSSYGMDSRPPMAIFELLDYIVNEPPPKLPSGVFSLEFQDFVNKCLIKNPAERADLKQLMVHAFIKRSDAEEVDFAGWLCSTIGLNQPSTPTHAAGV
Assay [7] has as its target T1, Dual specificity mitogen-activated protein kinase kinase 6 (Homo sapiens) (UniProt P52564).
T1 sequence (whole entry): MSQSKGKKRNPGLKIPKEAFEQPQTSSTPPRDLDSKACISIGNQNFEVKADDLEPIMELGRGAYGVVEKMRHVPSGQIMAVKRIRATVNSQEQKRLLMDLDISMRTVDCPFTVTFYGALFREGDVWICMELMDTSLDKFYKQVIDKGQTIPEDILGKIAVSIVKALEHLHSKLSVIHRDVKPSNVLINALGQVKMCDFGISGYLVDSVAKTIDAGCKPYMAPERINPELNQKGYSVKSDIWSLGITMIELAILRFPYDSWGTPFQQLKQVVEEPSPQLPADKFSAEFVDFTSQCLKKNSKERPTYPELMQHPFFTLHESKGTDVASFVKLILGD
Put plainly: Inhibition of MKK6 at 1 uM; values are per cent of control.

Assay [8] concerns the target Myosin light chain kinase, smooth muscle (Homo sapiens) (UniProt Q15746). In words: Inhibition of MLCK at 1 uM; values are per cent of control.
For assay [9], the target named is Serine/threonine-protein kinase PAK 2 (Homo sapiens) (UniProt Q13177). In words: Inhibition of PAK2 at 1 uM; values are per cent of control.
Serine/threonine-protein kinase PAK 2 (Homo sapiens), sequence (Q13177 whole entry): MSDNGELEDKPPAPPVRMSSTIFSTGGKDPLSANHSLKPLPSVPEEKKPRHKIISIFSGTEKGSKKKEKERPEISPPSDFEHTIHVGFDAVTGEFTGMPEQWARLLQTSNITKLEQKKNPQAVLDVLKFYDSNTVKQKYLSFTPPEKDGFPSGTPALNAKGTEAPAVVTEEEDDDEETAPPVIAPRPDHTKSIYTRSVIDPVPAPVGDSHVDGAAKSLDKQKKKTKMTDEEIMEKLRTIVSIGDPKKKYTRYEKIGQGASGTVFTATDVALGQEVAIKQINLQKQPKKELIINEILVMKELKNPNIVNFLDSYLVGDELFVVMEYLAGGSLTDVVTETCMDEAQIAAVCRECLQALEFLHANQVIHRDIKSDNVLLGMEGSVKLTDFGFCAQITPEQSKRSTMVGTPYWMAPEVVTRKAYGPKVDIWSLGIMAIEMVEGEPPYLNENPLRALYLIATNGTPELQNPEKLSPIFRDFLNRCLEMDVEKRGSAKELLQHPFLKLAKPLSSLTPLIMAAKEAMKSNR
Assay [10] has as its target T2, Serine/threonine-protein kinase D2 (Homo sapiens) (UniProt Q9BZL6).
T2 sequence (whole entry): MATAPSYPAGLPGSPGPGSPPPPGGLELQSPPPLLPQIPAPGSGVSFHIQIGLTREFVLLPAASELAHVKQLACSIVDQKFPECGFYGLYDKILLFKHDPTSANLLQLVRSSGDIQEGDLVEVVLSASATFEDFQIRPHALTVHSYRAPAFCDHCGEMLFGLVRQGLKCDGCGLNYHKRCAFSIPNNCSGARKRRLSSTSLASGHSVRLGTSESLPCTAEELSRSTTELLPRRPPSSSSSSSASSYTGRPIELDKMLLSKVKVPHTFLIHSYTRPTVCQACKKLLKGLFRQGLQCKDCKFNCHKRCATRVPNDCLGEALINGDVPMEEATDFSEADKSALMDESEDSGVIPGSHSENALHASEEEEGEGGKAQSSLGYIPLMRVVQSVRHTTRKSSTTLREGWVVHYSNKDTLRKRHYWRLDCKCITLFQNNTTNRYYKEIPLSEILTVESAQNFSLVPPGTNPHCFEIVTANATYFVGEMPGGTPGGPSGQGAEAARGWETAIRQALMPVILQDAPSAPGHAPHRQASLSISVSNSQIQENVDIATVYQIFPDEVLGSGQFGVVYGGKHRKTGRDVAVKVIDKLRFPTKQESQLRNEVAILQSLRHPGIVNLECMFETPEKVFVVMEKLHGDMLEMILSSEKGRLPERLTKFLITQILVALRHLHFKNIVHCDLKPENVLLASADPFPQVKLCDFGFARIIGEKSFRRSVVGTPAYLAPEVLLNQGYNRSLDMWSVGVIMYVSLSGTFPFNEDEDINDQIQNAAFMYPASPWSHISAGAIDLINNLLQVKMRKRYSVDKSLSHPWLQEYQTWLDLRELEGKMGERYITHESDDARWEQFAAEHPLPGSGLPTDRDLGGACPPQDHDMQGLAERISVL
In words: Inhibition of PKD2 at 1 uM; values are per cent of control.

Assay [11] addresses Serine/threonine-protein kinase PLK3 (Homo sapiens) (UniProt Q9H4B4). Put plainly: Inhibition of Plk3 at 1 uM; values are per cent of control.
In assay [12] the target is Macrophage colony-stimulating factor 1 receptor (Homo sapiens) (UniProt P07333). In words: Inhibition of Fms at 0.1 uM; values are per cent of control.
In assay [13] the target is Death-associated protein kinase 2 (Homo sapiens) (UniProt Q9UIK4). Put plainly: Inhibition of DAPK2 at 1 uM; values are per cent of control.
Death-associated protein kinase 2 (Homo sapiens), sequence (Q9UIK4 whole entry, looked up): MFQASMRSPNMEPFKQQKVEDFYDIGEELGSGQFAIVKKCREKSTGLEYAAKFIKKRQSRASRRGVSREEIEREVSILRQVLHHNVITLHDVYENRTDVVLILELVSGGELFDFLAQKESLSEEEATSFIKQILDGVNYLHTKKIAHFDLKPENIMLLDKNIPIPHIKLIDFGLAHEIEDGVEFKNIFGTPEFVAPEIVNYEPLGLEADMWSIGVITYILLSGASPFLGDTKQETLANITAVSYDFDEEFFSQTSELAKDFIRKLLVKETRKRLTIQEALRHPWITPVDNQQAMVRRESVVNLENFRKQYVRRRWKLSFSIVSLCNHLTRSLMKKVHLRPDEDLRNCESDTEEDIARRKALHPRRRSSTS
The target in assay [14] is Ephrin type-A receptor 4 (Homo sapiens) (UniProt P54764). Put plainly: Inhibition of EphA4 at 1 uM; values are per cent of control.
Assay [15] addresses Insulin-like growth factor 1 receptor (Homo sapiens) (UniProt P08069). Put plainly: Inhibition of IGF1R at 1 uM; values are per cent of control.
The target in assay [16] is T3, Serine/threonine-protein kinase STK11 (Homo sapiens) (UniProt Q15831).
T3 sequence (whole entry): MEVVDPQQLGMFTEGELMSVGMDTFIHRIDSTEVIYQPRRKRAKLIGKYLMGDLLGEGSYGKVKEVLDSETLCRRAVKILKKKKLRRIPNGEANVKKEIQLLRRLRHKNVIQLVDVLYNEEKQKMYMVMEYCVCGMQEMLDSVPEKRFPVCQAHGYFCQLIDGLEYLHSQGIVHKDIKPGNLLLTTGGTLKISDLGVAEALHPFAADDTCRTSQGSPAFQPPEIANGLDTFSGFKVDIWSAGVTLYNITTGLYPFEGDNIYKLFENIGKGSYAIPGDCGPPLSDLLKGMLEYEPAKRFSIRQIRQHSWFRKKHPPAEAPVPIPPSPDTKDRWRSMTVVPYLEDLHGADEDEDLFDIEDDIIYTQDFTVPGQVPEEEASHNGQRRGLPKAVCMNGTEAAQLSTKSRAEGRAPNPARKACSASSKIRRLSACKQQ
In words: Inhibition of LKB1 at 0.1 uM; values are per cent of control.

Assay [17] deals with Serine/threonine-protein kinase 33 (Homo sapiens) (UniProt Q9BYT3). In words: Inhibition of STK33 at 0.1 uM; values are per cent of control.

As a reminder, the inhibition is the change of the read-out against control, counted positive when it falls.

Serine/threonine-protein kinase PLK3 (Homo sapiens), sequence (Q9H4B4 whole entry, looked up): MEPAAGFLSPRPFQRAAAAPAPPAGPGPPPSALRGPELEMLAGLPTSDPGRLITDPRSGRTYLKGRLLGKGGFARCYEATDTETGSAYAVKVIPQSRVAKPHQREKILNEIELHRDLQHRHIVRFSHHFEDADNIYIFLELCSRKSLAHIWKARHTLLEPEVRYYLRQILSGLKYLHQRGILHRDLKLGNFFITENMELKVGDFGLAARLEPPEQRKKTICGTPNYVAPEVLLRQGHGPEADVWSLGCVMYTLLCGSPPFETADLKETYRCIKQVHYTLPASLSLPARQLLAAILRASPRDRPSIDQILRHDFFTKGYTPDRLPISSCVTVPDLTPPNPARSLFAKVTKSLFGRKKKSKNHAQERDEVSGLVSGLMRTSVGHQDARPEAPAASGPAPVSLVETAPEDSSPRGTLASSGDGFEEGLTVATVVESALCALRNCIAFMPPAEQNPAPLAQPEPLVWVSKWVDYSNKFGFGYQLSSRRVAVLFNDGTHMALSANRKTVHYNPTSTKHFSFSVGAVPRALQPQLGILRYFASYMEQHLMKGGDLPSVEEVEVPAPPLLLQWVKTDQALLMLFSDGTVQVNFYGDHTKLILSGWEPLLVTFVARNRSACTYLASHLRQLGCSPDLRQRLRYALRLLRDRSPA
Myosin light chain kinase, smooth muscle (Homo sapiens), sequence (Q15746 whole entry): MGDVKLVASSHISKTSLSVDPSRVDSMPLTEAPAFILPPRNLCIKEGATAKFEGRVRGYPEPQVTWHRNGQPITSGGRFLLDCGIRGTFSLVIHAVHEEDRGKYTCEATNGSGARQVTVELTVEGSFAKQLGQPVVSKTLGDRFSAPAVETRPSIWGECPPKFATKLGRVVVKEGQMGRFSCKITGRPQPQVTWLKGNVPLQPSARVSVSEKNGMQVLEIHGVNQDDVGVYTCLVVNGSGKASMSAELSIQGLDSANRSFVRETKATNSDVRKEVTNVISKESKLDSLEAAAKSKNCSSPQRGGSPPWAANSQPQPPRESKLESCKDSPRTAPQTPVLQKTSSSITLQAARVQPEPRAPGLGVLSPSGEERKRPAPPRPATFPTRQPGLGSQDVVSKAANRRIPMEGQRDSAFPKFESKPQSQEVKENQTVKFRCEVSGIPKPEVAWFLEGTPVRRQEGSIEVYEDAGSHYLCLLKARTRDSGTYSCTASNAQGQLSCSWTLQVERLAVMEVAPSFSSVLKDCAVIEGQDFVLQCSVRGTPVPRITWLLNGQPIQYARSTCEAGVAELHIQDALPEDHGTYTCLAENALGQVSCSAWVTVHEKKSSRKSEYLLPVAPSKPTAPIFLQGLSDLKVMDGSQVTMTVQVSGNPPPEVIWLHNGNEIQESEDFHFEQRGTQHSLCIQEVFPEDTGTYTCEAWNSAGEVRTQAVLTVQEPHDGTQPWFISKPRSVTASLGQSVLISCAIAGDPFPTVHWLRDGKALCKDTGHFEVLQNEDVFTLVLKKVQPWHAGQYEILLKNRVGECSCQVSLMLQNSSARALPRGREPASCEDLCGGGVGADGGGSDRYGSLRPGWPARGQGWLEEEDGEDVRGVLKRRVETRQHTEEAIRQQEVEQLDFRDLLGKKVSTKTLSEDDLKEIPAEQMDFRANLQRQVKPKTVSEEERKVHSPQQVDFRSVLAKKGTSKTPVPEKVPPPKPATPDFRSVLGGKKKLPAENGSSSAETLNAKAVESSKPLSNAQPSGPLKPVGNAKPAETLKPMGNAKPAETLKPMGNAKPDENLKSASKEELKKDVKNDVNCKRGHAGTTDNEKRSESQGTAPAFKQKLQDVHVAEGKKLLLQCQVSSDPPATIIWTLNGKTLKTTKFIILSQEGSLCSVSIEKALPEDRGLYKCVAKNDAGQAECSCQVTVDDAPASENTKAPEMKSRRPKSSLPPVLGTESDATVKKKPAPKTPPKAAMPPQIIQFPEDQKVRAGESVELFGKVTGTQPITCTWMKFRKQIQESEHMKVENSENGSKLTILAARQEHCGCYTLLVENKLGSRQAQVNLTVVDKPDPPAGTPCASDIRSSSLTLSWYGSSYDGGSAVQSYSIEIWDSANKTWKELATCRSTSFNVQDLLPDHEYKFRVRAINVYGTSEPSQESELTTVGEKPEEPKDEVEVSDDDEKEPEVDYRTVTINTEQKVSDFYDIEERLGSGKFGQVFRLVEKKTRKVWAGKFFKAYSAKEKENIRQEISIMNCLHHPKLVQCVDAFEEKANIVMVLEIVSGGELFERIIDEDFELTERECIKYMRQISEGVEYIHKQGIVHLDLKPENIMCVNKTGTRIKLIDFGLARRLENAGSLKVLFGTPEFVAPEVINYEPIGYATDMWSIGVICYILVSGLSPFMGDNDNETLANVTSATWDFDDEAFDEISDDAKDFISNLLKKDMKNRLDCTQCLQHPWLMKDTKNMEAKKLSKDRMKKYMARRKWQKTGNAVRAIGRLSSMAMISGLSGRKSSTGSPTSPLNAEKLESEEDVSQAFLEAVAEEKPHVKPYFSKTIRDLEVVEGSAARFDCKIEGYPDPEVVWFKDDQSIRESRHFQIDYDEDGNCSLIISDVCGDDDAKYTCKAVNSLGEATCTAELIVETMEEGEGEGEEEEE

With `Cc1ccc2cc(-c3n[nH]c4ccc(NC5CCNC5)cc34)[nH]c2c1` (centres undefined), the inhibition in assay [1] was 1%; in [2] it was 0%. Also, the residual activity worked out at 5% in assay [3]; 0% in [4]; 10% in assay [5]; 13% in [6]; 15% in [7]; 44% in [8]. Further, the residual activity in assay [9] came to 38%; in [10], 12%; in assay [11], 100%; in assay [12], 57%; in assay [13] it was 61%; in assay [14], 72%. In addition, the residual activity in assay [15] was found to be 36%; in assay [16] it was 104%; in assay [17] it was 76%.
Turning to `Cc1ccc2cc(-c3n[nH]c4ccc(NC5CCN(Cc6ccccc6)CC5)cc34)[nH]c2c1`, the inhibition in [1] was 0%; in [2], -2%. Further, the residual activity in assay [3] worked out at 4%; in [4] it was 1%; in assay [5], 20%; in assay [6], 87%; in assay [7] it was 85%; in assay [8], 63%. The residual activity was 72% in assay [9]; 80% in assay [10]; 117% in assay [11]; 60% in assay [12]; 112% in assay [13]; 68% in assay [14]. In addition, the residual activity in assay [15] was 16%; in [16], 97%; in [17], 13%.

Source of the values: ChEMBL document CHEMBL1681705, “Optimisation of ITK inhibitors through successive iterative design cycles” (Bioorg Med Chem Lett, 2011).
